Experimental findings from ChEMBL document CHEMBL4765233, “From Lead to Drug Candidate: Optimization of 3-(Phenylethynyl)-1H-pyrazolo[3,4-d]pyrimidin-4-amine Derivatives as Agents for the Treatment of Triple Negative Breast Cancer” (J Med Chem, 2016) are described below.

Some results are limits rather than exact numbers.

The subject of one assay is MDA-MB-231. The experiment in a line: Antiproliferative activity against human MDA-MB-231 cells assessed as reduction in cell viability incubated for 72 hrs by MTT assay. It is filed as functional, cell-based. The following applies: MDA-MB-231, 72 h. In short, it runs like this: (§1)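 MTT viability assay. ATCC cell lines were grown in designated medium with 10% FBS at 37 °C, 5% CO2. Cells seeded at 1500−30000 per well and incubated 24 h, then exposed to compound (0−10 μg/mL) for 72 h. MTT added for 2−4 h. Formazan dissolved in DMSO (adherent) or acidified SDS overnight (suspension), absorbance read at 570 nm. Triplicates; IC50 calculated.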
A general note: Tetrazolium dyes change colour on reduction, which living cells bring about.

Another assay deals with MDA-MB-435. The experiment in a line: Antiproliferative activity against human MDA-MB-435 cells assessed as reduction in cell viability incubated for 72 hrs by MTT assay. It is filed as functional, cell-based. As to conditions: MDA-MB-435, 72 h. The gist of the method: as §1
The subject of another assay is HepG2. The experiment in a line: Antiproliferative activity against human HepG2 cells assessed as reduction in cell viability incubated for 72 hrs by MTT assay. The format is ADME, cell-based. As to conditions: HepG2, 72 h.

As a reminder, the IC50 is the concentration that gives 50% inhibition. On to `Cc1ccc(NC(=O)c2cccc(C(F)(F)F)c2F)cc1C#Cc1nn(C2CCN(C)CC2)c2ncnc(N)c12`, for which the IC50 in the assay on MDA-MB-231 is 296 nM; with MDA-MB-435, 273 nM; with HepG2 it was more than 10000 nM.

As to `Cc1ccc(NC(=O)c2cccc(C(C)(C)C)c2)cc1C#Cc1nn([C@H]2CC[C@H](O)CC2)c2ncnc(N)c12`, the IC50 came to 30 nM in the assay on MDA-MB-231, 12 nM in the assay on MDA-MB-435 and 4400 nM in the assay on HepG2.

As for `Cc1ccc(C(=O)Nc2cccc(C(F)(F)F)c2)cc1C#Cc1nn(CC2CCN(C)C2)c2ncnc(N)c12` (centres undefined), the IC50 worked out at 41 nM in the assay with MDA-MB-231, 115 nM with MDA-MB-435 and 3500 nM in the assay with HepG2.

For the compound `Cc1ccc(NC(=O)c2cc(C(F)(F)F)cc(C(F)(F)F)c2)cc1C#Cc1nn(C2CCN(C)CC2)c2ncnc(N)c12`, the results for the IC50 with MDA-MB-231, in the assay on MDA-MB-435 and in the assay with HepG2 were 51 nM, 94 nM and 7100 nM, respectively.

For `CN1CCC(n2nc(C#Cc3cc(NC(=O)Nc4cccc(C(F)(F)F)c4)ccc3Cl)c3c(N)ncnc32)CC1`, the figures for the IC50 in the assay on MDA-MB-231, in the assay with MDA-MB-435 and in the assay with HepG2 were 947 nM, 334 nM and more than 10000 nM, respectively.

On to `CN1CCC(n2nc(C#Cc3cccc(NC(=O)c4cccc(C(F)(F)F)c4)c3)c3c(N)ncnc32)CC1`, for which the IC50 with MDA-MB-231 amounted to 597 nM; in the assay on MDA-MB-435 it was 140 nM; in the assay with HepG2, 6000 nM.

As for `Cc1ccc(NC(=O)Nc2cccc(C(F)(F)F)c2)cc1C#Cc1nn(C2CCN(C)CC2)c2ncnc(N)c12`, the IC50 with MDA-MB-231 was 515 nM; in the assay with MDA-MB-435, 90 nM; in the assay on HepG2, more than 10000 nM.

With `CN1CCC(n2nc(C#Cc3cc(NC(=O)c4cccc(C(F)(F)F)c4)ccc3Cl)c3c(N)ncnc32)CC1`, the IC50 is 947 nM with MDA-MB-231, 195 nM in the assay with MDA-MB-435 and more than 10000 nM in the assay with HepG2.

Turning to `Cc1ccc(NC(=O)c2cc(C(C)(C)C)nn2C)cc1C#Cc1nn(C2CCN(C)CC2)c2ncnc(N)c12`, the values for the IC50 with MDA-MB-231, in the assay with MDA-MB-435 and in the assay with HepG2 were 324 nM, 80 nM and more than 10000 nM, respectively.

As for `Cc1ccc(C(=O)Nc2cccc(C(F)(F)F)c2)cc1C#Cc1nn(CC2CCN(C)CC2)c2ncnc(N)c12`, the IC50 in the assay with MDA-MB-231 worked out at 70 nM; with MDA-MB-435, 55 nM; with HepG2, 3100 nM.

Consider `Cc1ccc(NC(=O)c2cccc(C(F)(F)F)c2)cc1C#Cc1nn(CC2CCN(C)CC2)c2ncnc(N)c12`, for which the IC50 in the assay with HepG2 came out at 3200 nM.

Take `Cc1ccc(NC(=O)c2cccc(C(F)(F)F)c2)cc1C#Cc1nn(CC2CCN(C)C2)c2ncnc(N)c12` (centres undefined): the IC50 in the assay on HepG2 was found to be 4700 nM.

For the compound `Cc1ccc(NC(=O)c2cnc(C(C)(C)C)s2)cc1C#Cc1nn(C[C@@H](C)CO)c2ncnc(N)c12`, the IC50 with MDA-MB-231 is 34 nM; in the assay on MDA-MB-435, 73 nM; in the assay on HepG2, more than 10000 nM.

As to `Cc1ccc(NC(=O)c2cc(C(C)(C)C)on2)cc1C#Cc1nn(C2CCN(C)CC2)c2ncnc(N)c12`, the values for the IC50 with MDA-MB-231, in the assay with MDA-MB-435 and in the assay on HepG2 were 188 nM, 82 nM and more than 10000 nM, respectively.

On to `Cc1ccc(NC(=O)c2cccc(F)c2)cc1C#Cc1nn(C2CCN(C)CC2)c2ncnc(N)c12`, for which the IC50 with MDA-MB-231 was 812 nM; in the assay on MDA-MB-435 it was 2070 nM; in the assay with HepG2, more than 10000 nM.

For `Cc1ccc(NC(=O)c2cccc(C(F)(F)F)n2)cc1C#Cc1nn(C2CCN(C)CC2)c2ncnc(N)c12`, the IC50 in the assay on MDA-MB-231 was 509 nM; with MDA-MB-435, 2470 nM; in the assay with HepG2, more than 10000 nM.

Consider `Cc1ccc(NC(=O)c2ccc(C)c(C(F)(F)F)c2)cc1C#Cc1nn(C[C@@H](C)CO)c2ncnc(N)c12`, for which the values for the IC50 in the assay on MDA-MB-231, with MDA-MB-435 and with HepG2 were 48 nM, 123 nM and 8300 nM, respectively.

On to `Cc1ccc(NC(=O)c2ccc(C(F)(F)F)cc2)cc1C#Cc1nn(C2CCN(C)CC2)c2ncnc(N)c12`, for which the IC50 in the assay on MDA-MB-231 is 854 nM; with MDA-MB-435 it was 5140 nM; with HepG2, more than 10000 nM.

Take `Cc1ccc(NC(=O)c2ccc(Cl)c(C(F)(F)F)c2)cc1C#Cc1nn(C[C@@H](C)CO)c2ncnc(N)c12`: the IC50 is 23 nM with MDA-MB-231, 319 nM in the assay with MDA-MB-435 and more than 10000 nM in the assay with HepG2.

With `Cc1ccc(NC(=O)c2ccnc(C(F)(F)F)c2)cc1C#Cc1nn(C2CCN(C)CC2)c2ncnc(N)c12`, the IC50 in the assay with MDA-MB-231 is 284 nM; with MDA-MB-435 it was 183 nM; in the assay on HepG2 it was more than 10000 nM.

Regarding `CCn1nc(C#Cc2cc(C(=O)Nc3cccc(C(F)(F)F)c3)ccc2C)c2c(N)ncnc21`, the IC50 in the assay with MDA-MB-231 is 360 nM; with MDA-MB-435 it was 238 nM; in the assay with HepG2, more than 10000 nM.

Take `Cc1ccc(NC(=O)c2cc(C(F)(F)F)cc(Cl)c2F)cc1C#Cc1nn(C2CCN(C)CC2)c2ncnc(N)c12`: the results for the IC50 with MDA-MB-231, with MDA-MB-435 and in the assay on HepG2 were 1880 nM, 3380 nM and more than 10000 nM, respectively.

Consider `Cc1ccc(C(=O)Nc2cccc(C(F)(F)F)c2)cc1C#Cc1nn([C@@H]2CCN(C)C2)c2ncnc(N)c12`, for which the IC50 was found to be 13 nM with MDA-MB-231, 44 nM in the assay on MDA-MB-435 and 4600 nM in the assay on HepG2.

Consider `COc1ccc(C(=O)Nc2ccc(C)c(C#Cc3nn(C4CCN(C)CC4)c4ncnc(N)c34)c2)cc1`, for which the IC50 in the assay with MDA-MB-231 is 1360 nM; with MDA-MB-435, 8900 nM; in the assay on HepG2, more than 10000 nM.

For `Cc1ccc(NC(=O)c2cc(F)cc(C(F)(F)F)c2)cc1C#Cc1nn(C2CCN(C)CC2)c2ncnc(N)c12`, the IC50 is 671 nM in the assay with MDA-MB-231, 1430 nM in the assay with MDA-MB-435 and more than 10000 nM in the assay on HepG2.

`CN1CCC(n2nc(C#Cc3cccc(C(=O)Nc4cccc(C(F)(F)F)c4)c3)c3c(N)ncnc32)CC1`: the IC50 with MDA-MB-231 is 1690 nM; in the assay on MDA-MB-435 it was 343 nM; in the assay with HepG2 it was more than 10000 nM.

As for `Cc1ccc(NC(=O)c2cccc(C(F)(F)F)c2)cc1C#Cc1nn([C@@H]2CCN(C)C2)c2ncnc(N)c12`, the IC50 with HepG2 came to 6600 nM.

Regarding `Cc1ccc(NC(=O)c2cccc(C(C)(C)C)c2)cc1C#Cc1nn(C2CCN(C)CC2)c2ncnc(N)c12`, the concentration for half-maximal inhibition (IC50) is 59 nM in the assay with MDA-MB-231, 20 nM with MDA-MB-435 and more than 10000 nM in the assay on HepG2.

Consider `Cc1ccc(NC(=O)c2ccc(F)c(C(F)(F)F)c2)cc1C#Cc1nn(C2CCN(C)CC2)c2ncnc(N)c12`, for which the IC50 in the assay on MDA-MB-231 is 523 nM; with MDA-MB-435 it was 621 nM; in the assay with HepG2, more than 10000 nM.

With `CN1CCC(n2nc(C#Cc3cc(C(=O)Nc4cccc(C(F)(F)F)c4)ccc3Cl)c3c(N)ncnc32)CC1`, the IC50 in the assay on MDA-MB-231 was 749 nM; in the assay on MDA-MB-435, 135 nM; in the assay on HepG2 it was more than 10000 nM.

Turning to `Cc1cccc(C(=O)Nc2ccc(C)c(C#Cc3nn(C4CCN(C)CC4)c4ncnc(N)c34)c2)c1`, the IC50 was 133 nM in the assay with MDA-MB-231, 422 nM in the assay on MDA-MB-435 and more than 10000 nM with HepG2.

Consider `COc1cccc(C(=O)Nc2ccc(C)c(C#Cc3nn(C4CCN(C)CC4)c4ncnc(N)c34)c2)c1`, for which the values for the IC50 in the assay with MDA-MB-231, in the assay on MDA-MB-435 and with HepG2 were 101 nM, 285 nM and more than 10000 nM, respectively.

For `Cc1ccc(NC(=O)c2cc(C(F)(F)F)ccc2F)cc1C#Cc1nn(C2CCN(C)CC2)c2ncnc(N)c12`, the IC50 in the assay on MDA-MB-231 stood at 201 nM; in the assay with MDA-MB-435, 117 nM; with HepG2 it was 2700 nM.

Regarding `Cc1ccc(NC(=O)c2cccc(Cl)c2)cc1C#Cc1nn(C2CCN(C)CC2)c2ncnc(N)c12`, the IC50 stood at 60 nM in the assay with MDA-MB-231, 733 nM in the assay with MDA-MB-435 and 9200 nM in the assay with HepG2.

`Cc1ccc(NC(=O)c2cccc(OC(F)(F)F)c2)cc1C#Cc1nn(C2CCN(C)CC2)c2ncnc(N)c12`: the IC50 was 75 nM with MDA-MB-231, 93 nM with MDA-MB-435 and more than 10000 nM in the assay on HepG2.
